Measured values from ChEMBL document CHEMBL4261579, “β-amino alcohols and their respective 2-phenyl-N-alkyl aziridines as potential DNA minor groove binders” (Eur J Med Chem, 2018).

How the values were obtained:
[1] = Selectivity index, ratio of CC50 for human MCF10 cells to IC50 for human MDA-MB-231 cells; assay type: toxicity; conditions: MCF10 cells versus MDA-MB-231 cells, read-out: Ratio CC50/IC50
MDA-MB-231 [2] = test: Antiproliferative activity against human MDA-MB-231 cells after 48 hrs by MTT assay; assay type: functional, cell-based; conditions: MDA-MB-231, 48 h
Summary of the method: (§1)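 MCF-10, MCF-7 or MDA-MB-231 cells, 5.0×10^5 cells seeded and grown 24 h, then exposed 48 h at 37°C to serial dilutions from 500 to 3.9 μM (DMSO 0,5%). Read-out by MTT (2.0 mg/mL in PBS), formazan dissolved in DMSO, absorbance at 570 nm. Viability is given as % of untreated cells, with IC50 from curve fitting. Mean of triplicates.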

MCF7 = test: Antiproliferative activity against human MCF7 cells after 48 hrs by MTT assay; assay type: functional, cell-based; conditions: MCF7, 48 h; summary of the method: as §1
[3] = Selectivity index, ratio of CC50 for human MCF10 cells to IC50 for human MCF7 cells; assay type: toxicity; conditions: MCF10 cells versus MCF7 cells, read-out: Ratio CC50/IC50
[4] = Antiproliferative activity against human MCF10 cells after 48 hrs by MTT assay; assay type: cell-based; summary of the method: as §1
MDA-MB-231 [5] = test: Induction of apoptosis in human MDA-MB-231 cells assessed as necrotic cells after 48 hrs by Annexin V/FITC-propidium iodide staining-based flow cytometric analysis (reference value: 7.2%)
MDA-MB-231 [6] = test: Induction of apoptosis in human MDA-MB-231 cells assessed as early apoptotic cells after 48 hrs by Annexin V/FITC-propidium iodide staining-based flow cytometric analysis (reference value: 9.0%)
MDA-MB-231 [7] = test: Induction of apoptosis in human MDA-MB-231 cells assessed as late apoptotic cells after 48 hrs by Annexin V/FITC-propidium iodide staining-based flow cytometric analysis (reference value: 10.7%)
Calf thymus DNA = test: Binding affinity to calf thymus DNA at 10^-6 mol/L after 5 mins by UV/Visible spectrophotometric method; assay type: nucleic-acid assay; conditions: Bos taurus
Summary of the method: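 Calf-thymus DNA dissolved in Tris buffer (5 mM Tris-HCl, 50 mM NaCl, pH 7.4), stirred about 12 h, A260/A280 1.86, quantified at 260 nm (ε 6600 M⁻¹ cm⁻¹). Kb was taken from a Benesi-Hildebrand fit.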

Kb (Calf thymus DNA) [×10⁵ /M]	SMILES	selectivity ratio [1]	IC50 (MDA-MB-231 [2]) [µM]	IC50 (MCF7) [µM]	selectivity ratio [3]	CC50 at 48 h [4] [µM]	Activity (MDA-MB-231 [5]) [%]	Activity (MDA-MB-231 [6]) [%]	Activity (MDA-MB-231 [7]) [%]
	c1ccc(CCN2CC2c2ccccc2)cc1 (stereo unspecified)	1.97	19	170	0.2	37.6			
	OC(CNc1ccccc1)c1ccccc1 (stereo unspecified)	1.33	237	236	1.33	316			
	CCCCNCC(O)c1ccccc1 (stereo unspecified)	0.72	259	280	0.67	188			
	OC(CNCCCCc1ccccc1)c1ccc(Br)cc1 (stereo unspecified)	2.57	22.7	14.5	4.04	58.5	6.7	33.6	56.8
	OC(CNCCCc1ccccc1)c1ccccc1 (stereo unspecified)	1.92	102	96.4	2.02	196			
	OC(CNCc1ccccc1)c1ccccc1 (stereo unspecified)	0.89	225	210	0.96	202			
1.59	OC(CNCCCCc1ccccc1)c1ccccc1 (stereo unspecified)	2.11	50.8	37.2	2.88	107			
	c1ccc(CCCCN2CC2c2ccccc2)cc1 (stereo unspecified)	4.08	11.1	24.7	1.83	43.3	3.3		40
	OC(CNCCc1ccccc1)c1ccccc1 (stereo unspecified)	1.04	190	318	0.62	198			
	c1ccc(CN2CC2c2ccccc2)cc1 (stereo unspecified)	1.01	40.4	27.8	1.47	41			
	c1ccc(CCCN2CC2c2ccccc2)cc1 (stereo unspecified)	1.77	19.9	24.5	1.44	35.4			
	OC(CNCc1ccccc1)c1ccc(Br)cc1 (stereo unspecified)	1.56	73.9	53	2.18	116			
